Data: ChEMBL document CHEMBL1133614, “Novel radiotracers for imaging the serotonin transporter by positron emission tomography: synthesis, radiosynthesis, and in vitro and ex vivo evaluation of (11)C-labeled 2-(phenylthio)araalkylamines” (J Med Chem, 2000)

Columns and labels:
[1] = Half-life of washout rate of radioactivity from the cerebellum.; assay type: ADME, tissue-based
In short: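 Rats received the 11C tracer by tail vein (3-30 MBq, 350-450 ng, buffered saline), 3 per time point. Cerebellar radioactivity (%ID/g) was followed over time after injection, and the half-life of its washout was derived from that time course.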

[2] = Log P at pH 7.4; assay type: physicochemical; settings: buffer, read-out: logD
In short: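 Partition of the radiolabelled compound between 1-octanol and 0.02 M phosphate buffer at pH 7.4.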

Rattus norvegicus [3] = species on record: Rattus norvegicus; assay: Biodistribution of radioactivity in rat thalamus upon Tail-Vein injection of [11C]-labeled compound after 15 min; assay type: ADME, organism-based; settings: in vivo, iv, 0.25 h
Rattus norvegicus [4] = species on record: Rattus norvegicus; assay: Biodistribution of radioactivity in rat thalamus upon Tail-Vein injection of [11C]-labeled compound after 30 min; assay type: ADME, organism-based; settings: in vivo, iv, 0.5 h
Rattus norvegicus [5] = species on record: Rattus norvegicus; assay: Biodistribution of radioactivity in rat thalamus upon Tail-Vein injection of [11C]-labeled compound after 45 min; assay type: ADME, organism-based; settings: in vivo, iv, 0.75 h
Rattus norvegicus [6] = species on record: Rattus norvegicus; assay: Biodistribution of radioactivity in rat blood upon Tail-Vein injection of [11C]-labeled compound after 15 min; assay type: ADME, organism-based; settings: in vivo, iv, 0.25 h
Rattus norvegicus [7] = species on record: Rattus norvegicus; assay: Biodistribution of radioactivity in rat blood upon Tail-Vein injection of [11C]-labeled compound after 30 min; assay type: ADME, organism-based; settings: in vivo, iv, 0.5 h
Rattus norvegicus [8] = species on record: Rattus norvegicus; assay: Biodistribution of radioactivity in rat blood upon Tail-Vein injection of [11C]-labeled compound after 45 min; assay type: ADME, organism-based; settings: in vivo, iv, 0.75 h
Rattus norvegicus [9] = species on record: Rattus norvegicus; assay: Biodistribution of radioactivity in rat blood upon Tail-Vein injection of [11C]-labeled compound after 5 min; assay type: ADME, organism-based; settings: in vivo, iv
Rattus norvegicus [10] = species on record: Rattus norvegicus; assay: Biodistribution of radioactivity in rat blood upon Tail-Vein injection of [11C]-labeled compound after 60 min; assay type: ADME, organism-based; settings: in vivo, iv, 1 h
Rattus norvegicus [11] = species on record: Rattus norvegicus; assay: Biodistribution of radioactivity in rat cerebellum upon Tail-Vein injection of [11C]-labeled compound after 15 min; assay type: ADME, organism-based; settings: in vivo, iv, 0.25 h
Rattus norvegicus [12] = species on record: Rattus norvegicus; assay: Biodistribution of radioactivity in rat cerebellum upon Tail-Vein injection of [11C]-labeled compound after 30 min; assay type: ADME, organism-based; settings: in vivo, iv, 0.5 h
Rattus norvegicus [13] = species on record: Rattus norvegicus; assay: Biodistribution of radioactivity in rat cerebellum upon Tail-Vein injection of [11C]-labeled compound after 45 min; assay type: ADME, organism-based; settings: in vivo, iv, 0.75 h
Rattus norvegicus [14] = species on record: Rattus norvegicus; assay: Biodistribution of radioactivity in rat cerebellum upon Tail-Vein injection of [11C]-labeled compound after 5 min; assay type: ADME, organism-based; settings: in vivo, iv
Rattus norvegicus [15] = species on record: Rattus norvegicus; assay: Biodistribution of radioactivity in rat cerebellum upon Tail-Vein injection of [11C]-labeled compound after 60 min; assay type: ADME, organism-based; settings: in vivo, iv, 1 h
Rattus norvegicus [16] = species on record: Rattus norvegicus; assay: Biodistribution of radioactivity in rat cortex upon Tail-Vein injection of [11C]-labeled compound after 15 min; assay type: ADME, organism-based; settings: in vivo, iv, 0.25 h
Rattus norvegicus [17] = species on record: Rattus norvegicus; assay: Biodistribution of radioactivity in rat cortex upon Tail-Vein injection of [11C]-labeled compound after 30 min; assay type: ADME, organism-based; settings: in vivo, iv, 0.5 h
Rattus norvegicus [18] = species on record: Rattus norvegicus; assay: Biodistribution of radioactivity in rat cortex upon Tail-Vein injection of [11C]-labeled compound after 45 min; assay type: ADME, organism-based; settings: in vivo, iv, 0.75 h
Rattus norvegicus [19] = species on record: Rattus norvegicus; assay: Biodistribution of radioactivity in rat thalamus upon Tail-Vein injection of [11C]-labeled compound after 5 min; assay type: ADME, organism-based; settings: in vivo, iv
Rattus norvegicus [20] = species on record: Rattus norvegicus; assay: Biodistribution of radioactivity in rat cortex upon Tail-Vein injection of [11C]-labeled compound after 5 min; assay type: ADME, organism-based; settings: in vivo, iv
Rattus norvegicus [21] = species on record: Rattus norvegicus; assay: Biodistribution of radioactivity in rat cortex upon Tail-Vein injection of [11C]-labeled compound after 60 min; assay type: ADME, organism-based; settings: in vivo, iv, 1 h
Rattus norvegicus [22] = species on record: Rattus norvegicus; assay: Biodistribution of radioactivity in rat hippocampus upon Tail-Vein injection of [11C]-labeled compound after 15 min; assay type: ADME, organism-based; settings: in vivo, iv, 0.25 h
Rattus norvegicus [23] = species on record: Rattus norvegicus; assay: Biodistribution of radioactivity in rat hippocampus upon Tail-Vein injection of [11C]-labeled compound after 30 min; assay type: ADME, organism-based; settings: in vivo, iv, 0.5 h
Rattus norvegicus [24] = species on record: Rattus norvegicus; assay: Biodistribution of radioactivity in rat hippocampus upon Tail-Vein injection of [11C]-labeled compound after 45 min; assay type: ADME, organism-based; settings: in vivo, iv, 0.75 h
Rattus norvegicus [25] = species on record: Rattus norvegicus; assay: Biodistribution of radioactivity in rat hippocampus upon Tail-Vein injection of [11C]-labeled compound after 5 min; assay type: ADME, organism-based; settings: in vivo, iv
Rattus norvegicus [26] = species on record: Rattus norvegicus; assay: Biodistribution of radioactivity in rat hippocampus upon Tail-Vein injection of [11C]-labeled compound after 60 min; assay type: ADME, organism-based; settings: in vivo, iv, 1 h
Rattus norvegicus [27] = species on record: Rattus norvegicus; assay: Biodistribution of radioactivity in rat hypothalamus upon Tail-Vein injection of [11C]-labeled compound after 15 min; assay type: ADME, organism-based; settings: in vivo, iv, 0.25 h
Rattus norvegicus [28] = species on record: Rattus norvegicus; assay: Biodistribution of radioactivity in rat hypothalamus upon Tail-Vein injection of [11C]-labeled compound after 30 min; assay type: ADME, organism-based; settings: in vivo, iv, 0.5 h
Rattus norvegicus [29] = species on record: Rattus norvegicus; assay: Biodistribution of radioactivity in rat hypothalamus upon Tail-Vein injection of [11C]-labeled compound after 45 min; assay type: ADME, organism-based; settings: in vivo, iv, 0.75 h
Rattus norvegicus [30] = species on record: Rattus norvegicus; assay: Biodistribution of radioactivity in rat hypothalamus upon Tail-Vein injection of [11C]-labeled compound after 5 min; assay type: ADME, organism-based; settings: in vivo, iv
Rattus norvegicus [31] = species on record: Rattus norvegicus; assay: Biodistribution of radioactivity in rat hypothalamus upon Tail-Vein injection of [11C]-labeled compound after 60 min; assay type: ADME, organism-based; settings: in vivo, iv, 1 h
Rattus norvegicus [32] = species on record: Rattus norvegicus; assay: Biodistribution of radioactivity in rat striatum upon Tail-Vein injection of [11C]-labeled compound after 15 min; assay type: ADME, organism-based; settings: in vivo, iv, 0.25 h
Rattus norvegicus [33] = species on record: Rattus norvegicus; assay: Biodistribution of radioactivity in rat striatum upon Tail-Vein injection of [11C]-labeled compound after 30 min; assay type: ADME, organism-based; settings: in vivo, iv, 0.5 h
Rattus norvegicus [34] = species on record: Rattus norvegicus; assay: Biodistribution of radioactivity in rat striatum upon Tail-Vein injection of [11C]-labeled compound after 45 min; assay type: ADME, organism-based; settings: in vivo, iv, 0.75 h
Rattus norvegicus [35] = species on record: Rattus norvegicus; assay: Biodistribution of radioactivity in rat striatum upon Tail-Vein injection of [11C]-labeled compound after 5 min; assay type: ADME, organism-based; settings: in vivo, iv
Rattus norvegicus [36] = species on record: Rattus norvegicus; assay: Biodistribution of radioactivity in rat striatum upon Tail-Vein injection of [11C]-labeled compound after 60 min; assay type: ADME, organism-based; settings: in vivo, iv, 1 h
[37] = target: Sodium-dependent noradrenaline transporter (Homo sapiens, UniProt P23975); assay: In vitro binding affinity on cloned Norepinephrine transporter
In short: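 Competition binding in triplicate on membranes from cloned human transporters. Buffer 50 mM Tris-Cl pH 7.4 with 150 mM NaCl/5 mM KCl (SERT, NET) or 100 mM NaCl (DAT). Incubated 40 min at 37 °C, then filtered on PEI-soaked GF/B filters. Nonspecific binding set with duloxetine 1 µM (SERT), desipramine 10 µM (NET) or nomifensine 10 µM (DAT). IC50 from nonlinear fit; Ki by Cheng-Prusoff.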

[38] = target: Sodium-dependent serotonin transporter (Homo sapiens, UniProt P31645); assay: In vitro binding affinity on cloned Serotonin transporter
In short: (§1)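 Competition binding in triplicate on membranes from cloned human transporters. Radioligands: SERT [3H]paroxetine 0.2 nM with 10.3 µg protein, NET [3H]nisoxetine 1.0 nM with 16.9 µg, DAT [3H]WIN 35,428 1.0 nM with 6.2 µg. Buffer 50 mM Tris-Cl pH 7.4 with 150 mM NaCl/5 mM KCl (SERT, NET) or 100 mM NaCl (DAT). Incubated 40 min at 37 °C, then filtered on PEI-soaked GF/B filters. Nonspecific binding set with duloxetine 1 µM (SERT), desipramine 10 µM (NET) or nomifensine 10 µM (DAT). IC50 from nonlinear fit; Ki by Cheng-Prusoff.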

Rattus norvegicus [39] = species on record: Rattus norvegicus; assay: Biodistribution of radioactivity in rat thalamus upon Tail-Vein injection of [11C]-labeled compound after 60 min; assay type: ADME, organism-based; settings: in vivo, iv, 1 h
[40] = target: Sodium-dependent dopamine transporter (Homo sapiens, UniProt Q01959); assay: In vitro binding affinity on cloned Dopamine transporter; in short: as §1
Rattus norvegicus [41] = species on record: Rattus norvegicus; assay: Biodistribution of radioactivity in rat blood upon Tail-Vein injection of [11C]-labeled compound after 30 min upon; assay type: ADME, organism-based; settings: in vivo, iv, 0.5 h

Chain of Sodium-dependent serotonin transporter (P31645 whole entry): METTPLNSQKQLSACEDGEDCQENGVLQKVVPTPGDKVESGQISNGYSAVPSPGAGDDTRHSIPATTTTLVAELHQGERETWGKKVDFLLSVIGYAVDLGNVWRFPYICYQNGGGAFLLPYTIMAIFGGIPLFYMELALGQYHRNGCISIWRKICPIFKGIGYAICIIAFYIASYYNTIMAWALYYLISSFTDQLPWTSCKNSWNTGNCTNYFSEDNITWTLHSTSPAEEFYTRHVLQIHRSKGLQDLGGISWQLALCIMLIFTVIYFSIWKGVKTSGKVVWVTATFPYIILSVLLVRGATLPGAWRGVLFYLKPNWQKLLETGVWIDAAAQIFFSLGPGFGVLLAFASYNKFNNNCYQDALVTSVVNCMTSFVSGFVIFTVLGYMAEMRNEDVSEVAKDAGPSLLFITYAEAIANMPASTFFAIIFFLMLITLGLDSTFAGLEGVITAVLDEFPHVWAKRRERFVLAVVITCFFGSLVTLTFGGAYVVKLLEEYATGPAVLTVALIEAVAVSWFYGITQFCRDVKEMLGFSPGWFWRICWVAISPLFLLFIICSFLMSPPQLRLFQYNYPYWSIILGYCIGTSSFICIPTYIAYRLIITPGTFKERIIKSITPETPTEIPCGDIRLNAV
Chain of Sodium-dependent noradrenaline transporter (P23975 whole entry): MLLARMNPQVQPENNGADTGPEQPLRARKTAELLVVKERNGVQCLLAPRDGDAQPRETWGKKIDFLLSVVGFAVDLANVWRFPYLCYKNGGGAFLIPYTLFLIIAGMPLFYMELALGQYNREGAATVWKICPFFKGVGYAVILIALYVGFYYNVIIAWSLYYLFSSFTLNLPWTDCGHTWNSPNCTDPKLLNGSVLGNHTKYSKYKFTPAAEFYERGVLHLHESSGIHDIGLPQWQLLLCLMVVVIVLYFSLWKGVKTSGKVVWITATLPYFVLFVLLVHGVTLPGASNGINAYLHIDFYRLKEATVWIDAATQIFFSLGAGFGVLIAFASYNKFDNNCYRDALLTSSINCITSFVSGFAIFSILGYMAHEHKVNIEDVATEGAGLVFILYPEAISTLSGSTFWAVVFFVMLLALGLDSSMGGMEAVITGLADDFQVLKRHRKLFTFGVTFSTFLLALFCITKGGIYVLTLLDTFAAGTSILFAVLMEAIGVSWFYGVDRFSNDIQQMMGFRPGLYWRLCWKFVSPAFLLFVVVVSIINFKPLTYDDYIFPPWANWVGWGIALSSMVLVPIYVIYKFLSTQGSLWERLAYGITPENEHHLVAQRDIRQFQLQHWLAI
Chain of Sodium-dependent dopamine transporter (Q01959 whole entry): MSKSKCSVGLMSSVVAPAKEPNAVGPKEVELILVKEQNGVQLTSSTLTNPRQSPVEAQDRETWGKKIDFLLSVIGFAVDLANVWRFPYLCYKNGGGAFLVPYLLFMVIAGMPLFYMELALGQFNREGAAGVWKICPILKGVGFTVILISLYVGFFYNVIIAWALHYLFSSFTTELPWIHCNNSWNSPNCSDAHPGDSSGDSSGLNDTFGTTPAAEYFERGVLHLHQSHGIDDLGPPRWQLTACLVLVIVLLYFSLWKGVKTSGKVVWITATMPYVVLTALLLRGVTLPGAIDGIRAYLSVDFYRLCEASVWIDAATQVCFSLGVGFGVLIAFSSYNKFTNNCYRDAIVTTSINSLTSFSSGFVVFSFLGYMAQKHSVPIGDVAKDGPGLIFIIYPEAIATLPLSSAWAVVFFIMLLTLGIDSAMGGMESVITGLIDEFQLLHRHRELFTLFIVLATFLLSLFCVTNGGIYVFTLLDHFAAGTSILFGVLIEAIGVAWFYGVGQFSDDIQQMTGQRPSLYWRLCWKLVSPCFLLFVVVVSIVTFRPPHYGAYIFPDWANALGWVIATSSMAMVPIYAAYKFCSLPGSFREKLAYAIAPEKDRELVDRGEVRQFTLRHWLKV

| SMILES | T1/2 [1] | logD [2] | ID/g (Rattus norvegicus [3]) | ID/g (Rattus norvegicus [4]) | ID/g (Rattus norvegicus [6]) | ID/g (Rattus norvegicus [9]) | ID/g (Rattus norvegicus [10]) | ID/g (Rattus norvegicus [11]) | ID/g (Rattus norvegicus [12]) | ID/g (Rattus norvegicus [14]) | ID/g (Rattus norvegicus [15]) | ID/g (Rattus norvegicus [16]) | ID/g (Rattus norvegicus [17]) | ID/g (Rattus norvegicus [19]) | ID/g (Rattus norvegicus [20]) | ID/g (Rattus norvegicus [21]) | ID/g (Rattus norvegicus [22]) | ID/g (Rattus norvegicus [23]) | ID/g (Rattus norvegicus [25]) | ID/g (Rattus norvegicus [26]) | further results |
| --- | --- | --- | --- | --- | --- | --- | --- | --- | --- | --- | --- | --- | --- | --- | --- | --- | --- | --- | --- | --- | --- |
| COc1ccc(Sc2ccccc2CN(C)C)c(N)c1 | 18.8 min | 2.83 | 1.13% | 0.83% | 0.17% | 0.3% | 0.07% | 0.52% | 0.27% | 0.8% | 0.1% | 1.11% | 0.7% | 1.12% | 1.37% | 0.36% | 0.98% | 0.74% | 1.09% | 0.38% | ID/g (Rattus norvegicus [5]): 0.71%; ID/g (Rattus norvegicus [7]): 0.13%; ID/g (Rattus norvegicus [8]): 0.1%; ID/g (Rattus norvegicus [13]): 0.2%; ID/g (Rattus norvegicus [18]): 0.54%; ID/g (Rattus norvegicus [24]): 0.56%; ID/g (Rattus norvegicus [27]): 1.31%; ID/g (Rattus norvegicus [28]): 1.08%; ID/g (Rattus norvegicus [29]): 0.89%; ID/g (Rattus norvegicus [30]): 1.22%; ID/g (Rattus norvegicus [31]): 0.63%; ID/g (Rattus norvegicus [32]): 1.07%; ID/g (Rattus norvegicus [33]): 0.76%; ID/g (Rattus norvegicus [34]): 0.58%; ID/g (Rattus norvegicus [35]): 1.19%; ID/g (Rattus norvegicus [36]): 0.38%; Ki [37]: 1.99 µM; Ki [38]: 0.00189 µM; ID/g (Rattus norvegicus [39]): 0.48%; Ki [40]: 2.65 µM |
| CN(C)Cc1ccccc1Sc1ccc(C(F)(F)F)cc1N | 32.3 min | 3.77 | 1.06% | 1.07% | 0.21% | 0.35% | 0.12% | 0.7% | 0.47% | 0.92% | 0.28% | 1.06% | 0.98% | 1.07% | 1.09% | 0.69% | 0.91% | 0.88% | 0.92% | 0.75% | ID/g (Rattus norvegicus [41]): 0.21%; ID/g (Rattus norvegicus [27]): 1.17%; ID/g (Rattus norvegicus [28]): 1.23%; ID/g (Rattus norvegicus [30]): 1.02%; ID/g (Rattus norvegicus [31]): 0.99%; ID/g (Rattus norvegicus [32]): 1.02%; ID/g (Rattus norvegicus [33]): 0.99%; ID/g (Rattus norvegicus [35]): 1.05%; ID/g (Rattus norvegicus [36]): 0.72%; Ki [37]: 1.2 µM; Ki [38]: 0.00033 µM; ID/g (Rattus norvegicus [39]): 0.89%; Ki [40]: 2.04 µM |
